In ChEMBL document CHEMBL1148917, “Dibenzyl bromophenols with diverse dimerization patterns from the brown alga Leathesia nana” (J Nat Prod, 2004):

Experiments:
Assay type in all cases: functional, cell-based
[1] = test system: Bel-7402; assay: Cytotoxicity against human Bel7402 cells after 96 hrs by MTT assay
In short: (§1)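 Cells grown in RPMI1640 with 10% FBS, penicillin and streptomycin at 37 °C under humidified 5% CO2; seeded at 1200 cells/well and dosed 24 h later. Five concentrations per compound in DMSO (0.1% final), three parallel wells each. After 96 h exposure, MTT conversion to formazan read at 570 nm; IC50 calculated from the readings.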

[2] = test system: HCT-8; assay: Cytotoxicity against human HCT8 cells after 96 hrs by MTT assay; in short: as §1
[3] = test system: A549; assay: Cytotoxicity against human A549 cells after 96 hrs by MTT assay; in short: as §1
[4] = test system: MCF7; assay: Cytotoxicity against human MCF7 cells after 96 hrs by MTT assay; in short: as §1
[5] = test system: BGC-823; assay: Cytotoxicity against human BGC823 cells after 96 hrs by MTT assay; in short: as §1

Row | Compound | IC50 [1] [uM/ml] | IC50 [2] [µM] | IC50 [3] [µM] | IC50 [4] [µM] | IC50 [5] [µM]
1 | COCc1cc(O)c(O)c(Br)c1Cc1cc(O)c(O)c(Br)c1Br | 0.0074 | 5.9 | 5.4 | 4.6 | 18
2 | Oc1cc(Cc2cc(O)c(O)c(Br)c2Br)c(Br)c(Br)c1O | > 0.0182 | 2.2 | 1.8 | 2.7 | 3.8
3 | COCc1c(Br)c(Br)c(O)c(O)c1Cc1cc(O)c(O)c(Br)c1Br | 0.0048 | > 16.8 | 2.5 | 2.7 | 8.8
4 | CCOCc1cc(O)c(O)c(Br)c1Cc1cc(O)c(O)c(Br)c1Br | 0.0055 | 2.8 | > 19 | 3.4 | 4.6
5 | Oc1cc(COCc2cc(O)c(O)c(Br)c2Br)c(Br)c(Br)c1O | > 0.0019 | 20.7 | > 19.5 | 21.4 | 8.6
